Results gathered from unrelated publications.
RPS6KA4 C-terminal kinase domain: Ribosomal protein S6 kinase alpha-4, C-terminal kinase domain (RPS6KA4, Homo sapiens, UniProt O75676)
RPS6KA4: Ribosomal protein S6 kinase alpha-4 (RPS6KA4, Homo sapiens, UniProt O75676)

| SMILES | target | observed | mode | method | tested at | endpoint | value |
| --- | --- | --- | --- | --- | --- | --- | --- |
| N#CC1(c2ccccn2)CCN(Cc2cc(C(=O)O)c(=O)n3ccccc23)CC1 | RPS6KA4 C-terminal kinase domain | cell-free assay | – | competition with immobilised ligand | 1 µM | remaining binding | 65% |
| Cn1cc(-c2cccc(N3CCc4c(sc5c4CC(C)(C)C5)C3=O)c2CO)cc(Nc2ccncn2)c1=O | RPS6KA4 | enzyme activity | inhibitor | – | 1 µM | inhibition | 3% |
| CC(C)(C)c1cc(C=C(C#N)C#N)cc(Br)c1O | RPS6KA4 | enzyme activity | inhibitor | – | 0.5 µM | remaining activity | 90.9% |
| Cn1cncc1[C@](O)(COc1ccc(C#N)cc1-c1ccc(OC(F)(F)F)cc1)c1ccc(C#N)cc1 | RPS6KA4 C-terminal kinase domain | cell-free assay | – | competition with immobilised ligand | 1 µM | remaining binding | 76% |
| Cc1nn(C)cc1-c1nc2c(N3CCN(Cc4ccc(Cl)cc4)CC3)c(Cl)cnc2[nH]1 | Ribosomal protein S6 kinase alpha-4, N-terminal kinase domain (RPS6KA4, Homo sapiens, UniProt O75676) | binding | – | competition with immobilised ligand | 1 µM | remaining binding | 62% |
| O=c1[nH]c2ccccc2n1C1CCN(Cc2ccc(-c3[nH]c4cc5ncnc5cc4nc3-c3ccccc3)cc2)CC1 | RPS6KA4 | cell-free assay | – | – | 0.5 µM | remaining signal | 98.8% |
| Cn1cc(-c2cc(F)cc(N3CCn4c(cc5c4CCCC5)C3=O)c2CO)cc(Nc2ccc(N3CCN(C4COC4)CC3)cn2)c1=O | RPS6KA4 | enzyme activity | inhibitor | – | 0.1 µM | inhibition | 15% |
| Nc1ncc(-c2nc(N3CCOCC3)nc(N3CCOCC3)n2)c(C(F)F)n1 | RPS6KA4 C-terminal kinase domain | binding | – | competition with immobilised ligand | 10 µM | remaining binding | 63% |
